Assay results reported in ChEMBL document CHEMBL5712087, “Targeting bromodomain-containing protein 4 (BRD4) inhibits MYC expression in colorectal cancer cells” (Neoplasia, 2019).
The source made the active and inactive calls.

Legend:
LS174T = experiment: Inhibition of colony formation in human LS174T cells at 500 to 1000 nM by crystal violet staining analysis; assay type: functional, cell-based; conditions: dose 500-1000 nM
In short: (§1)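 Exponentially growing cells (1-2x10^3) plated in six-well plates; after 48 h treated with indicated concentrations for 3–5 days, then methanol-fixed and crystal violet stained. Cell lines maintained at 37 °C, 5% CO2 in serum-supplemented medium, STR-validated, mycoplasma-tested, <15 passages.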

HCT-116 [1] = experiment: Inhibition of colony formation in human HCT116 p53-/- cells at 500 to 1000 nM by crystal violet staining analysis; assay type: functional, cell-based; conditions: dose 500-1000 nM; in short: as §1
[2] = target: Bromodomain-containing protein 4 (Homo sapiens) (UniProt O60885); conditions: LS174T, dose 500-1000 nM, time 24.0 hrs
[3] = target: Bromodomain-containing protein 4 (Homo sapiens) (UniProt O60885); conditions: HT-29, dose 500-1000 nM, time 24.0 hrs
[4] = target: Bromodomain-containing protein 4 (Homo sapiens) (UniProt O60885); conditions: LS174T, dose 500-1000 nM, time 24.0 hrs; remark: listed apart in the source
[5] = target: Bromodomain-containing protein 4 (Homo sapiens) (UniProt O60885); conditions: COLO 320, dose 500-1000 nM, time 24.0 hrs
[6] = target: Bromodomain-containing protein 4 (Homo sapiens) (UniProt O60885); conditions: LS174T, dose 500-1000 nM, time 24.0 hrs; remark: listed apart in the source
[7] = target: Bromodomain-containing protein 4 (Homo sapiens) (UniProt O60885); conditions: DLD-1, dose 500-1000 nM, time 24.0 hrs
HCT-116 [8] = experiment: Inhibition of colony formation in human HCT116 p53+/+ cells at 500 to 1000 nM by crystal violet staining analysis; assay type: functional, cell-based; conditions: dose 500-1000 nM; in short: as §1
SW480 = experiment: Inhibition of colony formation in human SW480 cells at 500 to 1000 nM by crystal violet staining analysis; assay type: functional, cell-based; conditions: dose 500-1000 nM; in short: as §1
COLO 320 = experiment: Inhibition of colony formation in human COLO 320 cells at 500 to 1000 nM by crystal violet staining analysis; assay type: functional, cell-based; conditions: dose 500-1000 nM; in short: as §1
DLD-1 = experiment: Inhibition of colony formation in human DLD-1 cells at 500 to 1000 nM by crystal violet staining analysis; assay type: functional, cell-based; conditions: dose 500-1000 nM; in short: as §1
[9] = target: Bromodomain-containing protein 4 (Homo sapiens) (UniProt O60885); conditions: HCT-116, dose 500-1000 nM, time 24.0 hrs
[10] = target: Bromodomain-containing protein 4 (Homo sapiens) (UniProt O60885); conditions: SW480, dose 500-1000 nM, time 24.0 hrs
[11] = target: Bromodomain-containing protein 4 (Homo sapiens) (UniProt O60885); conditions: HCT-116, dose 500-1000 nM, time 24.0 hrs; remark: listed apart in the source
HT-29 = experiment: Inhibition of colony formation in human HT-29 cells at 500 to 1000 nM by crystal violet staining analysis; assay type: functional, cell-based; conditions: dose 500-1000 nM; in short: as §1

Measured: inhibition

Cc1sc2c(c1C)C(c1ccc(Cl)cc1)=N[C@@H](CC(=O)OC(C)(C)C)c1nnc(C)n1-2
active: all assays above
